Experimental data as given in ChEMBL document CHEMBL1148022, “Discovery of new C3aR ligands. Part 2: amino-piperidine derivatives” (Bioorg Med Chem Lett, 2007).
Active and inactive are the calls of the source. No cut-off for these calls is given here.

Experiments:
[1] = Oral bioavailability in rat at 1 mg/kg; format: ADME, organism-based; details: in vivo
Procedure, shortened: (§1)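 Male rats received a single oral or iv dose of 1 mg/kg.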

[2] = target: T1, C3a anaphylatoxin chemotactic receptor (Homo sapiens, UniProt Q16581); experiment: (§2) Displacement of [125I]C3a from human C3a receptor expressed in HMC1 cells co-expressing aequorin; format: cell-based
T1 sequence (Q16581 whole entry): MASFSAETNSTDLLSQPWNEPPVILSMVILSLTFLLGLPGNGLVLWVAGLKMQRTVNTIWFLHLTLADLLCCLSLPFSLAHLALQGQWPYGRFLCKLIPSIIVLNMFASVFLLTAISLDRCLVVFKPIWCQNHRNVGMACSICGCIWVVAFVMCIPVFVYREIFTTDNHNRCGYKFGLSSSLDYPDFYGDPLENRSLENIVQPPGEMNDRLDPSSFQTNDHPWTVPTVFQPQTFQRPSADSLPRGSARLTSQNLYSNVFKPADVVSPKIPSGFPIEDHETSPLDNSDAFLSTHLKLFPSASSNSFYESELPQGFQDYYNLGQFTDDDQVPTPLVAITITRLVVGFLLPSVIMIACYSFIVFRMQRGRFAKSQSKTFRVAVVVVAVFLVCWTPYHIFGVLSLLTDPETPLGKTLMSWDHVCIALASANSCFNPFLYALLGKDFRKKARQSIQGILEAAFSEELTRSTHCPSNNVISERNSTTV
Procedure, shortened: (§3)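 Scintillation proximity assay used wheat germ agglutinin beads and membranes from HMC-1 cells co-expressing Aequorin and human C3aR. Test compound was added at various concentrations with 0.02 nM ¹²⁵I-C3a in 50 mM Tris/2 mM MgCl₂/0.5% BSA. Non-specific binding was defined with 1 nM C3a. Plates were incubated 3 h at rt and read by scintillation counting. Values are means of three experiments.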

[3] = Clearance in rat microsomes; format: ADME, Liver, Microsome
[4] = tested on: Hepatocyte; experiment: Clearance in rat hepatocytes; format: ADME, cell-based, Liver
[5] = Elimination half life in rat at 1 mg/kg, iv and 1 mg/kg, po; format: ADME, organism-based; details: in vivo; procedure, shortened: as §1
[6] = Permeability across Caco-2 cells; format: ADME, cell-based; details: human, read-out: permeability
[7] = target: T2, C3a anaphylatoxin chemotactic receptor (Homo sapiens) (UniProt Q16581); experiment: as §2; format: cell-based; procedure, shortened: as §3
T2 sequence (whole entry): T1 sequence (Q16581 whole entry)

[8] = target: T1, C3a anaphylatoxin chemotactic receptor; experiment: Antagonist activity at human C3a receptor expressed in HMC1 cells co-expressing aequorin; format: functional, cell-based
Procedure, shortened: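 Aequorin/human C3aR HMC-1 cells were loaded with coelenterazine for 2 h. They were then plated and pre-treated with compound dilutions for 1 h at 37 °C, 1% DMSO. C3a agonist was then injected at 5 nM final. Light emission was the read-out.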

[9] = target: T1, C3a anaphylatoxin chemotactic receptor; experiment: Agonist activity at human C3a receptor expressed in HMC1 cells co-expressing aequorin; format: functional, cell-based
Procedure, shortened: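 They were then diluted fourfold and held 1 h at 37 °C. Compound was injected at 1% DMSO final. Luminescence was recorded for 30 s right after injection. Maximal signal was set with 50 nM C3a.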

bioavailability [1] [%] | CL [3] [µL/min] | half-life [5] [min] | SMILES | IC50 [2] [nM] | further results
1 | 500 | 42 | O=C(NC1CCN(C(=O)CCc2cccnc2)CC1)C(CC1CCCCC1)c1ccccc1 (stereo not drawn) | 794 | CL [4]: 44 µL/min
2 | 170 | 18 | O=C(NC1CCN(C(=O)CCc2cccnc2)CC1)C(c1ccccc1)C1CCC(F)(F)CC1 (stereo not drawn) | 631 | Papp [6]: 16 ×10⁻⁶ cm/s
 |  |  | O=C(NC1CCN(C(=O)CCc2cccnc2)CC1)C(c1ccsc1)C1CCCCC1 (stereo not drawn) | 200 | 
 |  |  | O=C(NC1CCN(C(=O)CCc2cccnc2)CC1)C(c1ccccc1)C1CCCCC1 (single isomer, unassigned; epimer A) | 5010 | 
3 | 175 | 18 | Cc1cncc(/C=C/C(=O)N2CCC(NC(=O)C(c3ccccc3)C3CCCCC3)CC2)c1 (stereo not drawn) | 50100 | Papp [6]: 7.9 ×10⁻⁶ cm/s; CL [4]: 21 µL/min
 |  |  | O=C(NC1CCN(C(=O)CCc2cccnc2)CC1)C(c1ccc([N+](=O)[O-])cc1)C1CCCCC1 (stereo not drawn) | 316 | 
0 | 500 | 18 | O=C(NC1CCN(C(=O)CCc2cccnc2)CC1)C(c1ccc(Cl)cc1)C1CCCCC1 (stereo not drawn) | 200 | Papp [6]: 10 ×10⁻⁶ cm/s; CL [4]: 28 µL/min
 |  |  | O=C(NC1CCN(C(=O)/C=C/c2ccccc2F)CC1)C(c1ccccc1)C1CCCCC1 (stereo not drawn) | 12600 | 
 |  |  | O=C(NC1CCN(C(=O)CCc2ccccc2F)CC1)C(c1ccccc1)C1CCCCC1 (stereo not drawn) | 2000 | 
 |  |  | O=C(NC1CCN(C(=O)CCc2ccncc2)CC1)C1c2cc(Cl)ccc2Oc2ccc(Cl)cc21 |  | Log IC50 [7]: inactive
5 | 500 | 6 | O=C(NC1CCN(C(=O)CCc2cccnc2)CC1)C(c1ccccc1)c1ccccc1 | 12600 | IC50 [8]: 3160 nM; Papp [6]: 8.5 ×10⁻⁶ cm/s; CL [4]: 21 µL/min
 |  |  | COc1ncccc1CCC(=O)N1CCC(NC(=O)C(c2ccccc2)C2CCCCC2)CC1 (stereo not drawn) | 15800 | 
 |  |  | O=C(NC1CCN(C(=O)CCc2ccccn2)CC1)C1c2cc(Cl)ccc2Oc2ccc(Cl)cc21 |  | Log IC50 [7]: inactive
 |  |  | O=C(NC1CCN(C(=O)CCc2cccnc2)CC1)C1c2ccccc2Cc2ccccc21 | 79400 | 
 |  |  | Cc1ccccc1C(C(=O)NC1CCN(C(=O)CCc2cccnc2)CC1)C1CCCCC1 (stereo not drawn) | 2510 | 
 |  |  | O=C(NC1CCN(C(=O)CCc2cccnc2F)CC1)C(c1ccccc1)C1CCCCC1 (stereo not drawn) | 31.6 | EC50 [9]: 200 nM
 |  |  | CC1(C)CCC(C(C(=O)NC2CCN(C(=O)CCc3cccnc3)CC2)c2ccccc2)CC1 (stereo not drawn) | 1000 | 
 |  |  | Cc1cccc(C(C(=O)NC2CCN(C(=O)CCc3cccnc3)CC2)C2CCCCC2)c1 (stereo not drawn) | 79.4 | 

bioavailability [1] [%] | CL [3] [µL/min] | half-life [5] [min] | SMILES | IC50 [2] [nM] | further results
 |  |  | O=C(NC1CCN(C(=O)CCc2cccnc2)CC1)C1c2cc(Cl)ccc2Oc2ccc(Cl)cc21 | 1580 | IC50 [8]: 631 nM
 |  |  | O=C(NC1CCN(C(=O)CCc2cccnc2)CC1)/C(=C/C1CCCCC1)c1ccccc1 | 25100 | 
 |  |  | O=C(NC1CCN(C(=O)CCc2cccnc2)CC1)C(c1ccccc1)C1CCCC1 (stereo not drawn) | 794 | 
6 | 675 | 12 | O=C(NC1CCN(C(=O)CCc2cccnc2)CC1)C(C1CCCCC1)C1CCCCC1 | 1000 | 
9 | 585 | 30 | O=C(NC1CCN(C(=O)CCc2cccnc2)CC1)C(c1ccc2ccccc2c1)C1CCCCC1 (stereo not drawn) | 794 | EC50 [9]: 1580 nM
5 | 500 | 12 | O=C(NC1CCN(C(=O)CCc2cccnc2)CC1)C(c1ccccc1)C1CCCCC1 (stereo not drawn) | 794 | Papp [6]: 12 ×10⁻⁶ cm/s; CL [4]: 33 µL/min; EC50 [9]: 2000 nM
 |  |  | O=C(NC1CCN(C(=O)CCc2cccnc2)CC1)C(c1ccc(F)cc1)C1CCCCC1 (stereo not drawn) | 158 | 
 |  |  | COc1ccc(C(C(=O)NC2CCN(C(=O)CCc3cccnc3)CC2)C2CCCCC2)cc1 (stereo not drawn) | 631 | 
 |  |  | O=C(NC1CCN(C(=O)CCc2cccnc2)CC1)C(c1ccccc1)C1CCCCC1 (single isomer, unassigned; epimer B) | 316 | 
0 | 609 | 18 | O=C(NC1CCN(C(=O)CCc2cccnc2)CC1)C(c1cc(F)c(F)c(F)c1)C1CCCCC1 (stereo not drawn) | 100 | CL [4]: 17 µL/min; EC50 [9]: 794 nM
 |  |  | Cc1cc(C)cc(C(C(=O)NC2CCN(C(=O)CCc3cccnc3)CC2)C2CCCCC2)c1 (stereo not drawn) | 126 | 
 |  |  | Cc1ccc(C(C(=O)NC2CCN(C(=O)CCc3cccnc3)CC2)C2CCCCC2)cc1 (stereo not drawn) | 794 | 
 |  |  | O=C(NC1CCN(C(=O)CCc2cccnc2)CC1)C(c1ccccc1)C1CC=CC1 (stereo not drawn) | 3160 | 
 |  |  | O=C(NC1CCN(C(=O)Cc2cccc(F)c2F)CC1)C(c1ccccc1)C1CCCCC1 (stereo not drawn) | 10000 | 
 |  |  | CC1(C)CC(C(C(=O)NC2CCN(C(=O)CCc3cccnc3)CC2)c2ccccc2)CC(C)(C)C1 (stereo not drawn) | 63100 | 
0 | 782 | 18 | O=C(NC1CCN(C(=O)CCc2ccc(F)nc2)CC1)C(c1ccccc1)C1CCCCC1 (stereo not drawn) | 1260 | Papp [6]: 19 ×10⁻⁶ cm/s
0 | 175 | 24 | O=C(NC1CCN(C(=O)CCc2cccnc2)CC1)C(c1ccc(Cl)cc1)c1ccc(Cl)cc1 | 20000 | Papp [6]: 6.3 ×10⁻⁶ cm/s
7 | 238 | 18 | O=C(NC1CCN(C(=O)/C=C/c2cccnc2)CC1)C(c1ccccc1)C1CCCCC1 (stereo not drawn) | 1000 | Papp [6]: 8.5 ×10⁻⁶ cm/s; CL [4]: 26 µL/min
